Measured values taken from ChEMBL document CHEMBL4406880, “Design, synthesis, and bioactivity of dihydropyrimidine derivatives as kinesin spindle protein inhibitors” (Bioorg Med Chem, 2019).

Experiments:
Assay type in all cases: functional
MOLT-4 = experiment: Growth inhibition of human MOLT4 cells assessed as growth percentage at 10 uM incubated for 48 hrs by sulforhodamine B assay relative to control; settings: MOLT-4, 48 h, read-out: Activity
Method in brief: (§1)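 NCI-60 one-dose screen. Cells in RPMI 1640 with 5% FBS and 2 mM L-glutamine, seeded at 5,000–40,000 cells/well according to doubling time, and preincubated overnight at 37 °C, 5% CO2. A time-zero plate was TCA-fixed at drug addition. Compound from DMSO stock, final 10 µM, 48 h; DMSO vehicle controls. Fixation with TCA, 10% final (16% for suspension cells). SRB stain, Tris solubilization, A515. Result given as % growth versus untreated cells.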

CAKI-1 = experiment: Growth inhibition of human Caki1 cells assessed as growth percentage at 10 uM incubated for 48 hrs by sulforhodamine B assay relative to control; settings: CAKI-1, 48 h, read-out: Activity
Method in brief: (§2)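 NCI-60 one-dose screen: cells in RPMI 1640 with 5% FBS and 2 mM L-glutamine, plated at 5,000–40,000 cells/well and preincubated 24 h at 37 °C, 5% CO2. Compound is added from a DMSO stock to a final 10 µM and incubated 48 h. Cells are TCA-fixed and stained with sulforhodamine B, read at 515 nm. Output is % growth versus untreated control, with a time-zero plate.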

MDA-MB-435 = experiment: Growth inhibition of human MDA-MB-435 cells assessed as growth percentage at 10 uM incubated for 48 hrs by sulforhodamine B assay relative to control; settings: MDA-MB-435, 48 h, read-out: Activity; method in brief: as §1
NCI-H23 = experiment: Growth inhibition of human NCI-H23 cells assessed as growth percentage at 10 uM incubated for 48 hrs by sulforhodamine B assay relative to control; settings: NCI-H23, 48 h, read-out: Activity; method in brief: as §1
UO-31 = experiment: Growth inhibition of human UO31 cells assessed as growth percentage at 10 uM incubated for 48 hrs by sulforhodamine B assay relative to control; settings: UO-31, 48 h, read-out: Activity
Method in brief: (§3)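 NCI-60 single-dose screen. Cells were grown in RPMI 1640 with 5% FBS and 2 mM L-glutamine and plated at 5,000–40,000 cells/well. After an overnight preincubation at 37 °C in 5% CO2, compound was added at a final 10 µM from a DMSO stock, with DMSO/PBS controls. After 48 h, cells were TCA-fixed and stained with 0.4% SRB, and absorbance was read at 515 nm. Growth is given as a percentage of untreated control.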

HOP-92 = experiment: Growth inhibition of human HOP92 cells assessed as growth percentage at 10 uM incubated for 48 hrs by sulforhodamine B assay relative to control; settings: HOP-92, 48 h, read-out: Activity; method in brief: as §1
OVCAR-3 = experiment: Growth inhibition of human OVCAR3 cells assessed as growth percentage at 10 uM incubated for 48 hrs by sulforhodamine B assay relative to control; settings: OVCAR-3, 48 h, read-out: Activity; method in brief: as §1
MCF7 = experiment: Growth inhibition of human MCF7 cells assessed as growth percentage at 10 uM incubated for 48 hrs by sulforhodamine B assay relative to control; settings: MCF7, 48 h, read-out: Activity; method in brief: as §1
HCC 2998 = experiment: Growth inhibition of human HCC2998 cells assessed as growth percentage at 10 uM incubated for 48 hrs by sulforhodamine B assay relative to control; settings: HCC 2998, 48 h, read-out: Activity; method in brief: as §2
HT-29 = experiment: Growth inhibition of human HT-29 cells assessed as growth percentage at 10 uM incubated for 48 hrs by sulforhodamine B assay relative to control; settings: HT-29, 48 h, read-out: Activity; method in brief: as §1
OVCAR-8 = experiment: Growth inhibition of human OVCAR8 cells assessed as growth percentage at 10 uM incubated for 48 hrs by sulforhodamine B assay relative to control; settings: OVCAR-8, 48 h, read-out: Activity; method in brief: as §3
SF-539 = experiment: Growth inhibition of human SF539 cells assessed as growth percentage at 10 uM incubated for 48 hrs by sulforhodamine B assay relative to control; settings: SF-539, 48 h, read-out: Activity; method in brief: as §3
RXF 393 = experiment: Growth inhibition of human RXF393 cells assessed as growth percentage at 10 uM incubated for 48 hrs by sulforhodamine B assay relative to control; settings: RXF 393, 48 h, read-out: Activity; method in brief: as §3
BT-549 = experiment: Growth inhibition of human BT549 cells assessed as growth percentage at 10 uM incubated for 48 hrs by sulforhodamine B assay relative to control; settings: BT-549, 48 h, read-out: Activity; method in brief: as §2
DU-145 = experiment: Growth inhibition of human DU145 cells assessed as growth percentage at 10 uM incubated for 48 hrs by sulforhodamine B assay relative to control; settings: DU-145, 48 h, read-out: Activity; method in brief: as §2
IGROV-1 = experiment: Growth inhibition of human IGROV1 cells assessed as growth percentage at 10 uM incubated for 48 hrs by sulforhodamine B assay relative to control; settings: IGROV-1, 48 h, read-out: Activity; method in brief: as §1
TK-10 = experiment: Growth inhibition of human TK10 cells assessed as growth percentage at 10 uM incubated for 48 hrs by sulforhodamine B assay relative to control; settings: TK-10, 48 h, read-out: Activity; method in brief: as §3
MDA-MB-468 = experiment: Growth inhibition of human MDA-MB-468 cells assessed as growth percentage at 10 uM incubated for 48 hrs by sulforhodamine B assay relative to control; settings: MDA-MB-468, 48 h, read-out: Activity; method in brief: as §1
CCRF-CEM = experiment: Growth inhibition of human CCRF-CEM cells assessed as growth percentage at 10 uM incubated for 48 hrs by sulforhodamine B assay relative to control; settings: read-out: Activity; method in brief: as §2
Hs-578T = experiment: Growth inhibition of human Hs 578T cells assessed as growth percentage at 10 uM incubated for 48 hrs by sulforhodamine B assay relative to control; settings: read-out: Activity; method in brief: as §1
T47D = experiment: Growth inhibition of human T47D cells assessed as growth percentage at 10 uM incubated for 48 hrs by sulforhodamine B assay relative to control; settings: read-out: Activity; method in brief: as §3
SNB-19 = experiment: Growth inhibition of human SNB19 cells assessed as growth percentage at 10 uM incubated for 48 hrs by sulforhodamine B assay relative to control; settings: SNB-19, 48 h, read-out: Activity; method in brief: as §3
NCI/ADR-RES = experiment: Growth inhibition of human NCI/ADR-RES cells assessed as growth percentage at 10 uM incubated for 48 hrs by sulforhodamine B assay relative to control; settings: read-out: Activity; method in brief: as §1
786-0 = experiment: Growth inhibition of human 786-0 cells assessed as growth percentage at 10 uM incubated for 48 hrs by sulforhodamine B assay relative to control; settings: 786-0, 48 h, read-out: Activity; method in brief: as §2
SK-MEL-28 = experiment: Growth inhibition of human SK-MEL-28 cells assessed as growth percentage at 10 uM incubated for 48 hrs by sulforhodamine B assay relative to control; settings: SK-MEL-28, 48 h, read-out: Activity; method in brief: as §3
COLO 205 = experiment: Growth inhibition of human COLO205 cells assessed as growth percentage at 10 uM incubated for 48 hrs by sulforhodamine B assay relative to control; settings: COLO 205, 48 h, read-out: Activity; method in brief: as §2

Compound	growth at 10 µM (MOLT-4) [%]	growth at 10 µM (CAKI-1) [%]	growth at 10 µM (MDA-MB-435) [%]	growth at 10 µM (NCI-H23) [%]	growth at 10 µM (UO-31) [%]	growth at 10 µM (HOP-92) [%]	growth at 10 µM (OVCAR-3) [%]	growth at 10 µM (MCF7) [%]	growth at 10 µM (HCC 2998) [%]	growth at 10 µM (HT-29) [%]	growth at 10 µM (OVCAR-8) [%]	growth at 10 µM (SF-539) [%]	growth at 10 µM (RXF 393) [%]	growth at 10 µM (BT-549) [%]	growth at 10 µM (DU-145) [%]	growth at 10 µM (IGROV-1) [%]	growth at 10 µM (TK-10) [%]	growth at 10 µM (MDA-MB-468) [%]	growth at 10 µM (Hs-578T) [%]	growth at 10 µM (T47D) [%]	other results
CC1=C(C(=O)OC(C)C)C(c2ccc3c(c2)OCO3)NC(=S)N1 (racemic)	110	93.8	106	99.2	84.5	96.6	121	98.7	115	103	102	98.9	106	96	109	99.9	98	115	97.3	91.4	growth at 10 µM (CCRF-CEM): 105%; growth at 10 µM (SNB-19): 95.5%; growth at 10 µM (NCI/ADR-RES): 101%; growth at 10 µM (786-0): 104%; growth at 10 µM (SK-MEL-28): 106%; growth at 10 µM (COLO 205): 123%
CC(=O)N1C(=S)NC(C)=C(C(=O)OCC(C)C)C1c1ccc2c(c1)OCO2 (racemic)	95.1	96.2	95.5	97.1	91.8	80.6	96.8	104	110	104	95.9	101	106	86.1	99.6	112	95.4	94.9	89.2	66.7	growth at 10 µM (SNB-19): 97.9%; growth at 10 µM (NCI/ADR-RES): 97%; growth at 10 µM (786-0): 95.1%; growth at 10 µM (SK-MEL-28): 105%; growth at 10 µM (COLO 205): 101%
CC(=O)N1C(=S)NC(C)=C(C(=O)OCc2ccccc2)C1c1ccc2c(c1)OCO2 (racemic)	58.7	92.4	60.1	94	85.4	73.3	104	92.1	110	52.2	80.3	84.2	101	88.8	95	98	100	78.9	76.8	58.1	growth at 10 µM (SNB-19): 87.8%; growth at 10 µM (NCI/ADR-RES): 95.3%; growth at 10 µM (786-0): 96.8%; growth at 10 µM (SK-MEL-28): 102%; growth at 10 µM (COLO 205): 91.8%
